# According to ChEMBL document CHEMBL2384952, “Synthesis, antifungal and cytotoxic activities of 2-aryl-3-((piperidin-1-yl)ethyl)thiazolidinones” (Eur J Med Chem, 2013):
# How the values were obtained:
# Vero [1] = experiment: Cytotoxicity against African green monkey Vero cells at 12.3 ug/mL by neutral red dye uptake assay relative to control; type: cell-based; details: chlorocebus sabaeus
# Procedure, shortened: (§1)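 Vero cells (over 99% viable by trypan blue exclusion) were exposed to serial compound dilutions in E-MEM, with fresh E-MEM as negative control, for 72 h at 37 °C, 5% CO2. Cells were then given 3.3 mg/L neutral red for 2 h, and the dye was extracted with 50% ethanol/1% acetic acid. A540 was read, and viability was calculated as treated/control absorbance × 100.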
# Vero [2] = experiment: Cytotoxicity against African green monkey Vero cells at 25 ug/mL by neutral red dye uptake assay relative to control; type: cell-based; details: chlorocebus sabaeus; procedure, shortened: as §1
# Vero [3] = experiment: Cytotoxicity against African green monkey Vero cells at 49 ug/mL by neutral red dye uptake assay relative to control; type: cell-based; details: chlorocebus sabaeus; procedure, shortened: as §1
# Vero [4] = experiment: Cytotoxicity against African green monkey Vero cells at 98 ug/mL by neutral red dye uptake assay relative to control; type: cell-based; details: chlorocebus sabaeus; procedure, shortened: as §1
# Vero [5] = experiment: Cytotoxicity against African green monkey Vero cells at 197 ug/mL by neutral red dye uptake assay relative to control; type: cell-based; details: chlorocebus sabaeus; procedure, shortened: as §1
# Vero [6] = experiment: Cytotoxicity against African green monkey Vero cells at 394 ug/mL by neutral red dye uptake assay relative to control; type: cell-based; details: chlorocebus sabaeus; procedure, shortened: as §1
# Vero [7] = experiment: Cytotoxicity against African green monkey Vero cells at 787 ug/mL by neutral red dye uptake assay relative to control; type: cell-based; details: chlorocebus sabaeus; procedure, shortened: as §1
# Vero [8] = experiment: Cytotoxicity against African green monkey Vero cells at 1575 ug/mL by neutral red dye uptake assay relative to control; type: cell-based; details: chlorocebus sabaeus; procedure, shortened: as §1
# Vero [9] = experiment: Cytotoxicity against African green monkey Vero cells at 3150 ug/mL by neutral red dye uptake assay relative to control; type: cell-based; details: chlorocebus sabaeus; procedure, shortened: as §1
# Candida parapsilosis = experiment: Antifungal activity against Candida parapsilosis after 48 hrs by CLSI M27A3 broth microdilution method; type: functional; details: Lodderomyces parapsilosis
# Procedure, shortened: (§2)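 Yeasts were kept on Sabouraud dextrose agar and subcultured at 35 °C for at least 2 days. They were suspended in saline to McFarland 0.5 and diluted in RPMI. Ten successive dilutions were made from a 1.6 mg/mL DMSO stock per CLSI broth microdilution, then incubated at 37 °C for 48 h. Growth was read visually against a growth-control well, and MIC is the lowest concentration inhibiting growth.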
# Geotrichum = experiment: Antifungal activity against Geotrichum species after 48 hrs by CLSI M27A3 broth microdilution method; type: functional; procedure, shortened: as §2
# Papiliotrema laurentii = experiment: Antifungal activity against Cryptococcus laurentii after 48 hrs by CLSI M27A3 broth microdilution method; type: functional; procedure, shortened: as §2
# Rhodotorula [10] = experiment: Antifungal activity against Rhodotorula species after 48 hrs by CLSI M27A3 broth microdilution method; type: functional; procedure, shortened: as §2
# Candida albicans = experiment: Antifungal activity against Candida albicans after 48 hrs by CLSI M27A3 broth microdilution method; type: functional; procedure, shortened: as §2
# Trichosporon asahii = experiment: Antifungal activity against Trichosporon asahii after 48 hrs by CLSI M27A3 broth microdilution method; type: functional; procedure, shortened: as §2
# [11] = system: Meyerozyma guilliermondii; experiment: Antifungal activity against Candida guilliermondii after 48 hrs by CLSI M27A3 broth microdilution method; type: functional; procedure, shortened: as §2
# Rhodotorula [12] = experiment: Ratio of fluconazole MIC to compound MIC for Rhodotorula species; type: functional
# Rhodotorula [13] = experiment: Ratio of fluconazole MFC to compound MFC for Rhodotorula species; type: functional
Compound,MIC (Candida parapsilosis) [µg/mL],MIC (Geotrichum) [µg/mL],MIC (Papiliotrema laurentii) [µg/mL],MIC (Rhodotorula [10]) [µg/mL],MIC (Candida albicans) [µg/mL],Cell viability (Vero [1]) [%],Cell viability (Vero [2]) [%],Cell viability (Vero [3]) [%],Cell viability (Vero [4]) [%],Cell viability (Vero [5]) [%],Cell viability (Vero [6]) [%],Cell viability (Vero [7]) [%],Cell viability (Vero [8]) [%],Cell viability (Vero [9]) [%],MFC (Candida parapsilosis) [µg/mL],MFC (Geotrichum) [µg/mL],MFC (Papiliotrema laurentii) [µg/mL],MFC (Rhodotorula [10]) [µg/mL],MFC (Candida albicans) [µg/mL],MFC (Trichosporon asahii) [µg/mL],further results
O=C1CSC(c2ccc(F)cc2)N1CCN1CCCCC1 (configuration not stated),100,50,100,25,45,100,100,100,87,73,52,17,14,11,100,50,100,25,45,100,MIC (Trichosporon asahii): 100 µg/mL; MFC [11]: 100 µg/mL; MIC [11]: 100 µg/mL
O=C1CSC(c2ccccc2Cl)N1CCN1CCCCC1 (configuration not stated),100,50,100,33,75,100,100,100,94,71,31,38,16,22,100,50,100,33,75,66.5,MIC (Trichosporon asahii): 66.5 µg/mL; MFC [11]: 100 µg/mL; MIC [11]: 100 µg/mL
COc1ccccc1C1SCC(=O)N1CCN1CCCCC1 (configuration not stated),100,41.5,100,16.5,100,100,100,100,100,72,67,30,17,5,100,41.5,100,16.5,100,50,Ratio (Rhodotorula [12]): 1.6; Ratio (Rhodotorula [13]): 1.6; MIC (Trichosporon asahii): 50 µg/mL; MFC [11]: 100 µg/mL; MIC [11]: 100 µg/mL

# Continued by falling MIC (Candida parapsilosis), values first:
MIC (Candida parapsilosis) [µg/mL],MIC (Geotrichum) [µg/mL],MIC (Papiliotrema laurentii) [µg/mL],MIC (Rhodotorula [10]) [µg/mL],MIC (Candida albicans) [µg/mL],Compound,Cell viability (Vero [1]) [%],Cell viability (Vero [2]) [%],Cell viability (Vero [3]) [%],Cell viability (Vero [4]) [%],Cell viability (Vero [5]) [%],Cell viability (Vero [6]) [%],Cell viability (Vero [7]) [%],Cell viability (Vero [8]) [%],Cell viability (Vero [9]) [%],MFC (Candida parapsilosis) [µg/mL],MFC (Geotrichum) [µg/mL],MFC (Papiliotrema laurentii) [µg/mL],MFC (Rhodotorula [10]) [µg/mL],MFC (Candida albicans) [µg/mL],MFC (Trichosporon asahii) [µg/mL],further results
100,> 400,100,36,100,O=C1CSC(c2ccccc2F)N1CCN1CCCCC1 (configuration not stated),100,100,95,82,65,45,10,10,10,100,> 400,100,36,100,> 400,MIC (Trichosporon asahii): > 400 µg/mL; MFC [11]: 133 µg/mL; MIC [11]: 133 µg/mL
100,100,100,16.5,50,O=C1CSC(c2cccc([N+](=O)[O-])c2)N1CCN1CCCCC1 (configuration not stated),100,100,100,94,75,60,15,7,2,100,100,100,16.5,50,> 400,Ratio (Rhodotorula [12]): 1.6; Ratio (Rhodotorula [13]): 1.6; MIC (Trichosporon asahii): > 400 µg/mL; MFC [11]: 100 µg/mL; MIC [11]: 100 µg/mL
100,> 400,100,33.5,150,O=C1CSC(c2cccc(F)c2)N1CCN1CCCCC1 (configuration not stated),100,100,97,92,84,60,27,17,13,100,> 400,100,33.5,150,> 400,MIC (Trichosporon asahii): > 400 µg/mL; MFC [11]: 100 µg/mL; MIC [11]: 100 µg/mL
